Hits are enriched below; roughly 0.77% of the tested compounds scored in any of these assays.
hIAP activ = increases human intestinal alkaline phosphatase activity. AID 2524. actives 0.16% (n = 330,000). activation factor at 10 µM. purified human IAP, CDP-Star luminescence, 30 min; stronger effect = higher value; 1 = vehicle-only enzyme, 0 = enzyme-free background;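 active means activation factor of the enzyme at least 2-fold when tested at 20 µM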
Target sequence (P09923 whole entry, looked up): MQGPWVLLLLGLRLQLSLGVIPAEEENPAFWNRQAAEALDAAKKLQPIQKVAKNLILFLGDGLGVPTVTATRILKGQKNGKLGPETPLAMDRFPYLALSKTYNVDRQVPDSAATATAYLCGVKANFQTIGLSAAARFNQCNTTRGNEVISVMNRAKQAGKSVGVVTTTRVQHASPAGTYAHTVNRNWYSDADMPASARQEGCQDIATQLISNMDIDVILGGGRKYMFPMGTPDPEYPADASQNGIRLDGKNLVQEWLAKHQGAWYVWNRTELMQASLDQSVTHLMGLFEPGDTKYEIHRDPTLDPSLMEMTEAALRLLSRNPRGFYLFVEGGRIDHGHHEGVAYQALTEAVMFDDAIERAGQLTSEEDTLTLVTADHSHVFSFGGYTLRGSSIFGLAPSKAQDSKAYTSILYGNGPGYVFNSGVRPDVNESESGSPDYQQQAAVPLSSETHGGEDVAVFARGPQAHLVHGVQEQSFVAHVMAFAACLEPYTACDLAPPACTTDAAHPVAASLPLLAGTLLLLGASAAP
mIAP inh = mouse IAP inhibition; purified mouse IAP, CDP-Star luminescence, 30 min; inhibition, % at 10 µM; actives 0.2% (n = 330,000);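 active means inhibition of at least 40% at 10 µM in the primary screen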;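 further: plate controls were DMSO with enzyme for no effect and no enzyme wells for full effect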
mIAP act = increases mouse intestinal alkaline phosphatase activity | AID 2805 | actives 0.24% (n = 330,000) | activation factor at 10 µM | muIAP, CDP-Star luminescence, 30 min; stronger effect = higher value; 1 = vehicle-only enzyme signal, 0 = enzyme-free wells;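 active means activation factor of at least 2 at 20 µM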
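Assay system: mouse IAP enzyme; Reagent: CDP-Star chemiluminescent phosphatase substrate; Compound: DMSO-dissolved test compounds; Incubation: 30 min, room temperature; Technique: luminescence from enzymatic CDP-Star hydrolysis; Controls: DMSO-only wells and no-enzyme negative control.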
bIAP inh = blocks bovine intestinal alkaline phosphatase activity; purified bovine IAP, CDP-star luminescence, 30 min; AID 1019; inhibition, % at 20 µM; 190,000 tested, under 10 active;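 active means over 50% inhibition of intestinal alkaline phosphatase at 20 µM in the single-dose screen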
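Assay system – bovine IAP enzyme · Quantity – bovine IAP at 1/65,000,000 final dilution · Detection – CDP-star luminescence signal · Times – 30 min reaction at room temperature · Also added – CDP-star substrate at 30 µM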
bIAP activator = intestinal alkaline phosphatase (bovine) activation; purified bovine IAP, CDP-star luminescence, 30 min; stronger effect = higher value; fold of DMSO-control signal, blank-subtracted; activation factor at 20 µM; actives 0.17% (n = 200,000); AID 1016;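 active means activation factor of 2 or more at 20 µM, a signal rise over negative controls twice the positive control's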
hIAP block = human IAP inhibition; P09923; purified IAP, CDP-Star luminescence, 30 min; inhibition, % at 10 µM; actives 0.12% (n = 330,000); AID 2544;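 active means inhibition reaching a set limit with compound at 10 µM in the primary screen, cut at about 35% in these data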;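 further: plate controls were DMSO wells with enzyme for no effect and no-enzyme buffer wells for full effect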
* hit, by the source's call.

How did O=C1/C(=C\c2ccco2)NC(=S)N1c1ccccc1 do in these assays?
hIAP activ: 1.26; mIAP inh: 27.9; mIAP act: 0.721; bIAP inh: 12.2; bIAP activator: 0.9; hIAP block: -25.8

Results for O=C1CSc2ccc(S(=O)(=O)N3CCN(c4ccccc4F)CC3)cc2N1 ?
hIAP activ: 1.03; mIAP inh: 5.8; mIAP act: 0.942; hIAP block: -3.5

Results for CCc1cc(Cn2nc(-c3ccccc3)cc2C(=O)NCc2ccc(C)cc2)on1 ?
hIAP activ: 0.771; mIAP inh: -232.7; mIAP act: 3.33*; hIAP block: 22.9

What do the screens show for `CCCCc1ccc(NC(=S)NCc2cccc(OC)c2)cc1`?
hIAP activ: 0.889; mIAP inh: -146.1; mIAP act: 2.46*; bIAP inh: 10.8; bIAP activator: 0.9; hIAP block: 11.1

What do the screens show for `CCc1cccc(CN2CCC(CNC(=O)Nc3ccc(Cl)cc3)CC2)c1`?
hIAP activ: 1.43; mIAP inh: -258.8; mIAP act: 3.59*; bIAP inh: -37.9; bIAP activator: 1.4; hIAP block: -42.6

How did O=C(O)c1cc2[nH]c3c(c2cc1Cl)CCCC3 do in these assays?
hIAP activ: 0.967; mIAP inh: 11.3; mIAP act: 0.887; hIAP block: 3.3

What do the screens show for `Cc1csc(SCC(=O)Nc2cc([N+](=O)[O-])ccc2F)n1`?
hIAP activ: 1.04; mIAP inh: -4.8; mIAP act: 1.05; hIAP block: -4.2

How did O=[N+]([O-])c1cc(-c2ncccn2)cs1 do in these assays?
hIAP activ: 1.01; mIAP inh: 2.7; mIAP act: 0.973; bIAP inh: -145.5; bIAP activator: 2.5*; hIAP block: -1.2

How did Cc1c(Cl)cccc1NC(=S)Nc1ccc(S(=O)(=O)Nc2ncccn2)cc1 do in these assays?
hIAP activ: 1.12; mIAP inh: -6.4; mIAP act: 1.06; hIAP block: -12.4

What do the screens show for `CC(=O)C1=C(C)NC(SCC(=O)c2cc(Cl)ccc2Cl)=C(C#N)C1c1ccco1` (configuration not stated)?
hIAP activ: 1.18; mIAP inh: 11.0; mIAP act: 0.89; bIAP inh: 15.6; bIAP activator: 0.8; hIAP block: -18.4

What do the screens show for `COc1ccc(CN2CCN(CCSc3ccc(C)cc3)CC2)c(OC)c1OC`?
hIAP activ: 0.897; mIAP inh: 6.5; mIAP act: 0.935; hIAP block: 10.3

Results for CC(=O)N1c2ccc(S(=O)(=O)N3CCC(C(=O)Nc4cccc(C(F)(F)F)c4)CC3)cc2CC1C (configuration not stated) ?
hIAP activ: 0.779; mIAP inh: -137.3; mIAP act: 2.37*; hIAP block: 22.1

How did CCc1ccc(-c2nc(CN3CCC(C(=O)NCCN(CC)c4ccccc4)CC3)c(C)o2)cc1 do in these assays?
hIAP activ: 0.759; mIAP inh: -100.7; mIAP act: 2.01*; bIAP inh: -336.2; bIAP activator: 4.4*; hIAP block: 24.1

What do the screens show for `C#CCOCCOCCOCCNc1nc(N2CCN(C(=O)[C@H]([C@@H](C)CC)n3cc(CCCN=C(N)N)nn3)CC2)nc(N2CCN(C(=O)[C@H]([C@@H](C)CC)n3cc(CCCN=C(N)N)nn3)CC2)n1`?
hIAP activ: 0.752; mIAP inh: -7.8; mIAP act: 1.08; bIAP inh: 32.3; bIAP activator: 0.7; hIAP block: 24.8

Results for COc1cc(/C=N/NC(=S)Nc2cccc(Cl)c2C)ccc1OCC(=O)N1CC(C)OC(C)C1 (configuration not stated) ?
hIAP activ: 1.16; mIAP inh: 0.8; mIAP act: 0.992; bIAP inh: 12.9; bIAP activator: 0.9; hIAP block: -16.2

How did CCc1ccc(NC(=O)C(=S)NC2CCCCC2)cc1 do in these assays?
hIAP activ: 1.24; mIAP inh: 14.6; mIAP act: 0.854; bIAP inh: 1.5; bIAP activator: 1; hIAP block: -24.2

Results for O=C(Nc1nc(-c2ccccc2)cs1)NC1CCCCC1 ?
hIAP activ: 1.05; mIAP inh: -156.9; mIAP act: 2.57*; bIAP inh: 17.1; bIAP activator: 0.8; hIAP block: -4.7

Compound activity: PubChem, Sanford-Burnham Center for Chemical Genomics
